Assay outcomes (PubChem BioAssay)
Hits are enriched below; roughly 1.4% of the tested compounds scored in any of these assays.
PERK inh – block of dimerizer-induced PERK translation repression, primary screen, PERK inhibitor project, CHO PERK-DD cells, SEAP luminescence, HTS; Eukaryotic translation initiation factor 2-alpha kinase 3 (Homo sapiens), Q9NZJ5; CHO PERK-DD fusion, SEAP luminescence translation reporter; inhibition, % at 5.6 µM; hit rate 0.17% among 220,000; AID 1416, 2008;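 active means inhibition above the mean inhibition of all tested compounds plus 3 SD, set separately per screening campaign, cut at about 2.9% in these data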;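 further: PERK kinase domain activated by AP20187 dimerizer at 100 nM; 0% = DMSO with dimerizer and 100% = rapamycin at 8.4 µM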
Target sequence (Q9NZJ5 whole entry, looked up, the tested form may be a part): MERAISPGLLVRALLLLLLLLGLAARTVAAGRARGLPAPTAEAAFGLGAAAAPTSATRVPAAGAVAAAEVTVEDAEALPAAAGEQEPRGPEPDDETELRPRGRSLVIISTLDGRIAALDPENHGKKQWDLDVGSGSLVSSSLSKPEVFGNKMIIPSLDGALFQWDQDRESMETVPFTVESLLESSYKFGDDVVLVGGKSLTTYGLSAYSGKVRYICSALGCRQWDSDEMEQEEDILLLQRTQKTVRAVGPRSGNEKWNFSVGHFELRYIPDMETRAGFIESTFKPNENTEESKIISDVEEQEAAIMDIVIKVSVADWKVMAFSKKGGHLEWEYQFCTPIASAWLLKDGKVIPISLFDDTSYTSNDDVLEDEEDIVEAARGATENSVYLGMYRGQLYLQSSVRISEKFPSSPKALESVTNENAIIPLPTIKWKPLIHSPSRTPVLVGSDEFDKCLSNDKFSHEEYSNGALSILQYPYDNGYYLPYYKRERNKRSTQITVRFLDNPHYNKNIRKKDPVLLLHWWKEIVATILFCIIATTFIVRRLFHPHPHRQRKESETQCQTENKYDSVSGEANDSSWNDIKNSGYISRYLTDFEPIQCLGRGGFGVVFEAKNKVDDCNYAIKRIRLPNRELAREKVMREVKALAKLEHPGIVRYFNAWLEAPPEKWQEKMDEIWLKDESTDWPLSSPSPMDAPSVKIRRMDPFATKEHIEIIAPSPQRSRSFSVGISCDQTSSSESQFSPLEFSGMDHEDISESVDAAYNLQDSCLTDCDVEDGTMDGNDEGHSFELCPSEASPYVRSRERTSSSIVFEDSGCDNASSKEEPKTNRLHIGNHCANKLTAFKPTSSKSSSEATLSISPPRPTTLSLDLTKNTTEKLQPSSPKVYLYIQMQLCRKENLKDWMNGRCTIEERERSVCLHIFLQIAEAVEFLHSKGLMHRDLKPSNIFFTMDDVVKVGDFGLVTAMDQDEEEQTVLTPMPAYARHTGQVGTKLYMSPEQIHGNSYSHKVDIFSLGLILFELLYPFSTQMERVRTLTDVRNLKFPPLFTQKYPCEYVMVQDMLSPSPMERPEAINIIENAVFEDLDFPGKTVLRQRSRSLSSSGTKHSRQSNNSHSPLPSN
STAT1 blocker – STAT1 signaling inhibitors, primary screen, cell-based, HTS, luciferase reporter. NIH 3T3 STAT1-luciferase reporter, IFN-gamma, luminescence. inhibition, % at 5.5 µM. hit rate 0.35% among 200,000. AID 920, 2007;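 active means inhibition above a set limit, the mean inhibition across all tested compounds plus 3 SD, cut at about 34% in these data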;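 further: 0% = IFN-gamma with DMSO and 100% = IFN-gamma with 300 µM nifuroxazide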
STAT3 act – IL-6 driven STAT3 reporter potentiators, primary screen, U3A cells, luciferase, luminescence, MLSCN library; IL-6 STAT3-luciferase reporter; 100% = signal with IL-6 EC80 alone; hit rate 0.91% among 190,000; AID 871, 2007; activation (% of control), % at 5.6 µM;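 active means activation above the screen-wide mean of compound activation plus 3 SD, cut at about 130% in these data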;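 further: 0% = background luminescence of wells with medium and substrate only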
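Test system: human U3A cells carrying STAT3-luciferase construct; control set: IL-6-only wells as 100% reference; timing: compound pre-incubation 1 h before IL-6, then 6 h stimulation at 37 °C; also added: IL-6 stimulus at 33 ng/mL final; evaluation: % activation versus median of IL-6-stimulated wells; detection: reporter luminescence signal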
STAT3 inh-1 – IL-6 driven STAT3 reporter inhibitors, primary screen, U3A cells, luciferase, luminescence, MLSCN library. IL-6 STAT3-luciferase reporter; host cell line lacks STAT1. inhibition, % at 5.5 µM. hit rate 0.89% among 190,000. AID 862, 2007;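 active means inhibition above the mean inhibition across all screened compounds plus 3 SD, cut at about 44% in these data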;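 further: 0% = DMSO only wells and 100% = 100 µM nifuroxazide control wells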
Platelet DG rel – inhibitors of platelet dense granule secretion, primary screen, cell-based, MLPCN, human platelets. human platelet-rich plasma, SFLLRN dense granule ATP release, luminescence. inhibition, %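 (compounds screened at 7.5 µM in platelet-rich plasma)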. hit rate 0.22% among 300,000;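 active means mean replicate score, as percent of positive control, at or above 50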
STAT3 inh-2 – STAT3 reporter inhibitors, retest of hits, confirmation, U3A cells, luciferase, luminescence; hit rate 45% among 1,200; shares compounds with STAT3 inh-1; inhibition, % at 5.7 µM; IL-6 STAT3 luciferase reporter; cell line lacks STAT1;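 active means inhibition above the hit cutoff computed for the primary STAT3 screen, cut at about 44% in these data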;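 further: 0% = IL-6 plus DMSO and 100% = IL-6 plus nifuroxazide control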
NFkB inh STAT3ct – NF-kB reporter inhibitors in human cells, confirmation, counter-screen for STAT3 inhibitor project, cell-based, HEK293T, luciferase, TNF-alpha stimulus. shares compounds with STAT3 inh-1. TNF-alpha induced. inhibition, % at 5.7 µM. hit rate 36% among 1,200;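 active means inhibition above the mean of solvent-only control wells plus 3 SD, cutoff set per campaign, cut at about 13% in these data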;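 further: 0% = TNF-alpha with DMSO and 100% = TNF-alpha with MG high control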
STAT1 inh 2 – STAT1 reporter inhibitors, IFN-gamma induced, confirmation, counter-screen for STAT3 inhibitor project, cell-based, NIH 3T3, luciferase luminescence | shares compounds with STAT3 inh-1 | NIH 3T3 STAT1-luciferase reporter | inhibition, % at 5.7 µM | hit rate 27% among 1,200 | AID 1317, 2008;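 active means inhibition above the mean plus 3 SD of solvent-only control wells, limit set per screening run, cut at about 16% in these data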;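 further: 0% = DMSO with IFN-gamma and 100% = nifuroxazide control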
* hit, by the source's call; . = not tested or not shown.

SMILES	PERK inh	STAT1 blocker	STAT3 act	STAT3 inh-1	Platelet DG rel	STAT3 inh-2	NFkB inh STAT3ct	STAT1 inh 2
Cc1ccc(-n2c(C)nc3c(cnn3-c3ccc(F)cc3)c2=O)cc1	-0.1	2.8	61.1	53.0*	-4.6	38.1	4.4	7.4
COc1ccccc1CNS(=O)(=O)c1ccc(Br)s1	.	.	.	.	0.3	.	.	.
CCC(C)(C)NC(=O)C(Sc1ccccc1)c1ccccc1 (stereo not drawn)	-0.1	2.8	98.1	13.2	6.1	.	.	.
CN=c1scc(-c2ccccc2Br)n1/N=C/c1ccc[nH]1	0.4	15.9	55.6	57.6*	0.0	19.3	-15.4	-102.9
COc1ccc(/C=N/NC(=S)Nc2cccc(C(=O)O)c2)cc1	0.6	29.1	36.0	77.7*	0.8	52.2*	6.5	-5.0
CC1(C)CC(N2CCN(c3ccccc3)CC2)=CC(=[N+]2CCCC2)C1	-0.2	23.6	36.8	80.4*	-13.2	76.8*	-1.8	27.0*
CCOc1ccc(C(=O)NCCc2ccccc2)cc1	1.0	4.5	53.2	54.9*	6.8	31.0	7.6	-48.6
COc1ccc(-c2cn(-c3ccc(OC)cc3)c3[n+]2-c2ccccc2CC3)cc1	0.3	29.1	37.5	73.2*	-0.1	79.0*	3.3	23.4*
CCCCOc1ncnc2c1[nH]c1ccc(OCC)cc12	-0.2	-0.6	83.2	24.3	3.0	.	.	.
O=C(O)c1cccc(-c2nnn(Cc3ccccc3Cl)n2)c1	1.5	44.0*	43.7	69.9*	-3.7	61.2*	37.4*	40.0*
CNS(=O)(=O)c1cccc(C(=O)NNC(=O)c2ccc(COc3ccccc3)cc2)c1	.	.	.	.	2.2	.	.	.
COc1cc(C(=O)N2CCN(c3ncnc4sc(C)c(C)c34)CC2)cc(OC)c1OC	-0.8	36.8*	61.9	51.7*	-2.0	45.1*	17.2*	30.9*
CC1CC(=O)NN=C1c1cccs1 (stereo not drawn)	-0.3	.	.	.	35.7	.	.	.
CCCCCc1ccc(OCCOCCn2c[n+](C)c3ccccc32)c(CCCCC)c1	0.6	30.7	53.9	56.1*	-2.8	65.9*	15.7*	22.8*
CC(C)c1ccccc1NS(=O)(=O)c1cccs1	.	.	.	.	-2.6	.	.	.
O=C(CCCCCBr)N1CCC(CC2CC(c3cccc(Br)c3)=NO2)(C(=O)NCC2CCCCC2)CC1 (stereo not drawn)	.	.	.	.	-7.7	.	.	.
O=C1c2ccccc2-c2nnc(-c3ccc(O)cc3)cc21	1.0	48.1*	40.4	71.9*	15.4	.	.	.
CCCCOc1ncnc2c1[nH]c1ccc(F)cc12	-1.0	22.3	35.2	82.6*	-17.0	74.2*	18.6*	31.8*
COc1ccc(C(=O)NC(C(=O)NCC(=O)Nc2c(C)cccc2C)C(C)C)cc1 (stereo not drawn)	0.9	11.9	99.2	-1.7	-1.0	.	.	.
COc1cc(C)c(Br)cc1S(=O)(=O)NCc1ccncc1	1.0	26.2	50.7	61.0*	11.3	58.1*	20.0*	18.3*
O=C(/C=C/c1ccc([N+](=O)[O-])cc1)Nc1ncc([N+](=O)[O-])s1	-0.6	-50.9	60.9	49.5*	.	-28.1	-48.4	-184.7
O=c1c2sc(-c3ccccc3)cc2nc2n1CCCCC2	1.1	.	.	.	0.1	.	.	.
COC(=O)CCC(=O)Nc1sc(C)c(C)c1C(N)=O	2.2	-1.4	100.8	5.4	-0.5	.	.	.
Cc1ccc(-n2cc(C(=O)c3ccccc3O)cn2)cc1	0.9	12.0	37.8	79.1*	7.1	34.2	37.3*	-96.7
O=C(Nc1ccc(N2CCN(C(=O)c3ccc(Cl)cc3)CC2)cc1)c1cc2ccccc2o1	-0.7	10.4	43.3	70.1*	1.1	64.8*	18.9*	7.1
SMILES	PERK inh	STAT1 blocker	STAT3 act	STAT3 inh-1	Platelet DG rel	STAT3 inh-2	NFkB inh STAT3ct	STAT1 inh 2
Cc1nc2cc(NC(=O)CCS(=O)(=O)c3ccccc3)ccc2s1	0.7	-55.0	109.1	-12.4	5.5	.	.	.
Cc1ccc(CS(=O)(=O)c2cn(CC(=O)N3CCOCC3)c3ccccc23)cc1	.	.	.	.	-2.8	.	.	.
Cc1ccc(-c2cnc3cc(C)nn3c2)cc1	1.0	22.1	43.9	69.1*	-13.1	29.7	-0.2	-56.8
Nc1ccccc1C(=O)N/N=C1\C2CN3CCN(C2)CC1(c1ccccc1)C3	1.4	-33.5	104.2	-6.2	-1.0	.	.	.
COCc1ccc(C(=O)N2CCCC(CNC(=O)c3ccc(F)cc3)C2)o1 (stereo not drawn)	.	.	.	.	-6.1	.	.	.
COc1ccccc1N1CCN(C2CCCN(S(=O)(=O)c3ccccc3)C2)CC1 (stereo not drawn)	.	.	.	.	27.2	.	.	.
COc1cccc(C=Nc2ccc(N3CCOCC3)cc2)c1O	.	.	.	.	-3.9	.	.	.
Cn1c(CNc2ccc(Cl)cc2)nc2ccccc21	-0.5	-46.5	162.5*	-70.6	2.9	.	.	.
Cc1cc(Cl)c(S(=O)(=O)N2CCN(c3ccc(F)cc3)CC2)cc1OCC(N)=O	0.6	4.2	64.5	45.0*	-2.6	33.5	5.8	1.2
COc1ccc(-c2nc(-c3cccc(C)c3)no2)cc1OC	1.0	-45.9	97.8	5.8	-15.8	.	.	.
Cc1cc(C(=O)CSc2nc3ccccc3[nH]2)c(C)n1CC1CCCO1 (stereo not drawn)	0.1	29.4	23.3	97.0*	-1.9	62.9*	22.3*	-57.2
O=C(Nc1ccccc1C(=O)NCCCN1CCOCC1)c1ccc(Cl)cc1	.	.	.	.	-2.9	.	.	.
Cc1cccc(OCC(=O)Nc2ccc(N3CCN(C(=O)c4ccco4)CC3)cc2)c1	1.1	11.4	61.7	53.9*	-3.9	48.8*	12.8	16.7*
COc1ccccc1N=c1sc2ccccc2n1C	0.8	-0.9	99.3	4.3	1.0	.	.	.
Cc1ccc(S(=O)(=O)N(CC(=O)N(C(C)C)C(C)C)C(=O)N2CCN(C)CC2)cc1	.	.	.	.	-15.4	.	.	.
Cc1ccc(-c2cnc3c(Cl)c(C)nn3c2)cc1	-0.2	10.8	33.1	82.4*	25.0	41.1	21.6*	-44.1
Nc1cc(-c2ccc(Br)cc2)nn1Cc1ccccc1	1.6	-27.2	46.1	67.0*	6.1	58.5*	6.8	-35.0
Cc1cc(C(=O)COc2cccnc2[N+](=O)[O-])c(C)n1-c1ccccc1	-0.1	4.9	49.8	59.9*	-12.9	20.5	11.2	-38.8
